# RGS4 block: RGS4 inhibitors, primary screen, cell-based, HEK293 M3R inducible RGS4, calcium flux; hit rate 0.45% among 310,000; Fluo-4 calcium flux; stronger effect = higher value; triggered by carbachol at its EC20; Regulator of G-protein signaling 4 (Homo sapiens), P49798; B-score at 10 µM;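 active = B-score, a plate-corrected calcium signal, over three deviations above library mean, with baseline fluorescence within five deviations of library mean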;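 note: RGS4 expression induced by doxycycline in cells with stable M3 receptor; B-score is computed from the integrated fluorescence ratio over baseline after carbachol; higher B-score means a larger calcium signal and so more RGS4 inhibition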
# Target sequence (P49798 whole entry, looked up): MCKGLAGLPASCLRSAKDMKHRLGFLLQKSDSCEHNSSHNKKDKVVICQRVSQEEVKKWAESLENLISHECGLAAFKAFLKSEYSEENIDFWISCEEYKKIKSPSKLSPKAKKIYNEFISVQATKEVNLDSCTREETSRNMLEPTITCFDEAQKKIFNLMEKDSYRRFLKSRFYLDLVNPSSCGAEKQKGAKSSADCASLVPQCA
# MrgX1 antag: antagonists of human MrgX1 receptor, primary screen, HEK293 cells, Fluo-4 calcium flux; Mas-related G-protein coupled receptor member X1 (Homo sapiens), Q96LB2; BAM8-22 antagonism; stronger effect = lower value; B-score at 10 µM; hit rate 1.3% among 310,000; AID 588676, 2011;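 active = calcium-response B-score plate-corrected more than 3 library SD below zero, starting fluorescence within 5 deviations, no agonist response on first addition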;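 note: peak minus trough fluorescence over baseline after final BAM8-22 challenge near maximal dose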
# Target sequence (Q96LB2 whole entry, looked up): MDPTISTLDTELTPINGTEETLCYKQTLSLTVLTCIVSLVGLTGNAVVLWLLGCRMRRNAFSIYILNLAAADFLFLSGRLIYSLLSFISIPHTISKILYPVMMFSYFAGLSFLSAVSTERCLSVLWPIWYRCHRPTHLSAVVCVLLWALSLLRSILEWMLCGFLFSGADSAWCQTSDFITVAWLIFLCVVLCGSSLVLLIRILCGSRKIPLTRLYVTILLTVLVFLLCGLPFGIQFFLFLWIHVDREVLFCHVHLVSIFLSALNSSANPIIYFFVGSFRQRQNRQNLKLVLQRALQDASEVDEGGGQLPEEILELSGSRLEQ
# MrgX1 allo act: positive allosteric modulators of MrgX1, primary screen, HEK293 cells, Fluo-4 calcium flux; Mas-related G-protein coupled receptor member X1 (Homo sapiens), Q96LB2; FDSS; stronger effect = higher value; B-score at 10 µM; hit rate 0.63% among 310,000;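 active = plate-corrected calcium response at least 3 library SD above typical, normal starting fluorescence, not activating the receptor alone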;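 note: compound read alongside a low EC10 to EC30 dose of BAM8-22 agonist; peak minus trough fluorescence over baseline measured at the second addition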
# MrgX1 ag: agonists of human MrgX1 receptor, primary screen, HEK293 cells, Fluo-4 calcium flux; Mas-related G-protein coupled receptor member X1 (Homo sapiens), Q96LB2; Fluo-4 calcium fluorescence, agonist mode; stronger effect = higher value; B-score at 10 µM; hit rate 0.44% among 310,000; AID 588627, 2011;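 active = calcium response B-score plate-corrected fluorescence ratio at least 3 library SD, with starting fluorescence B-score inside 5 SD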
#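 Assay system: stable human MrgX1 HEK293 cell line. Quantity: 15,000 cells per well. Schedule: cells plated overnight, dye loaded 0.5 h 37 °C, 0.5 h room temperature. Detection: Fluo-4 NW calcium-flux fluorescence, kinetic read. Read-out basis: peak-minus-minimum fluorescence over baseline, converted to B scores. Control set: positive and negative control wells on each plate.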
# RGS4 act: RGS4 potentiators or activators, primary screen, cell-based, HEK293 M3R inducible RGS4, calcium flux; carbachol calcium flux Fluo4; stronger effect = lower value; B-score at 10 µM; hit rate 0.92% among 310,000; AID 463111, 2010;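 active = B-score of the integrated calcium signal more than 4 SD below the library mean, with starting fluorescence not abnormally high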;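 note: negative B-score means reduced calcium response which marks RGS4 activation or potentiation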
#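 Test system: HEK293 cells with stable M3R and inducible RGS4; also added: carbachol at ECmax as muscarinic agonist stimulus; schedule: dye loading 30 min 37 °C, buffer rest 30 min RT; technique: kinetic calcium fluorescence imaging with Fluo4-AM dye, 2 µM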
# RGS4 inh valid: enhanced carbachol calcium response, M3R/RGS4 cells, RGS4 inhibitor project, cell-based, validation screen, HEK293 M3R/RGS4, calcium flux; shares compounds with RGS4 block; carbachol calcium Fluo-4 fluorescence; carbachol added at its EC20; 0 = buffer wells, 100 = carbachol control; calcium response, % at 10 µM; hit rate 65% among 1,700;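 active = duplicate-averaged calcium response above the buffer-only control mean plus 5 SD of those controls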;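 note: integrated fluorescence ratio F max minus min over baseline F0; higher response in RGS4-induced cells means RGS4 inhibition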
# RGS4 uninduced: carbachol calcium response in non-induced M3R cells, confirmation, counter-screen for RGS4 inhibitor project, cell-based, HEK293 M3R; hit rate 20% among 1,900; activity (percent), % at 10 µM; AID 493000, 2010; shares compounds with RGS4 block; carbachol calcium Fluo-4; submaximal (EC20) carbachol stimulus; buffer wells 0%, carbachol control wells 100%; call rule not given here;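 note: RGS4 induction absent so cells express M3R without RGS4; higher means more calcium signal and flags a non-specific hit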
# M3R basal Ca ctr: signal in non-induced cells without carbachol, RGS4 inhibitor counter-screen | shares compounds with RGS4 block | HEK293 M3R/RGS4 non-induced, Fluo-4 calcium, no carbachol; normalised: buffer wells 0%, carbachol wells 100% | calcium response (agonist-mode artifact), % at 10 µM | hit rate 22% among 1,900;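 active = duplicate-averaged calcium rise in uninduced cells above buffer wells' mean plus 5 SD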
# The depositor's hits bear a star; i = inactive; . = no result shown. Compounds with a hit are over-represented: about 3.5% of the library has one in this group of screens.
SMILES,RGS4 block,MrgX1 antag,MrgX1 allo act,MrgX1 ag,RGS4 act,RGS4 inh valid,RGS4 uninduced,M3R basal Ca ctr
O=C(CCl)c1ccc2c(c1)CCN2C(=O)C1CCCCC1,i,i,i,i,i,i,i,14%*
CN(C)CCCNC(=O)C(=O)NCC1OCCN1S(=O)(=O)c1cc(F)ccc1F (centres undefined),i,i,i,i,i,.,.,.
O=[N+]([O-])c1cc(-c2csc(NC(CO)c3nc4ccccc4n3CCOCCO)n2)ccc1Cl (centres undefined),7.7*,i,i,i,i,6.0%*,40%*,i
COc1ccc(CCNC(=O)CC2COc3ccccc3O2)cc1OC (centres undefined),13*,i,i,i,i,i,i,i
CC(=O)OCC(=O)Nc1ccc([N+](=O)[O-])cc1Cl,i,i,i,i,i,.,.,.
COc1cc(C(=O)NNC(=S)NC(=O)c2ccc3c(c2)OCO3)cc(OC)c1OC,i,i,i,i,i,.,.,.
Cc1c(C(=O)N2CC(C)OC(C)C2)sc2nc(-c3ccc(F)cc3)cn12 (centres undefined),i,i,i,i,i,.,.,.
CC1(C)CC(=O)C/C(=N/NC(=O)COc2ccc(Cl)cc2Cl)C1,i,i,i,i,i,.,.,.
COc1cccc(CNc2ncc(Br)cc2Br)c1O,i,i,i,i,i,.,.,.
O=C(NC1CCCCC1)C(c1ccncc1)N(CC1CCCO1)C(=O)C(F)(F)F (centres undefined),i,i,i,i,i,.,.,.
Cc1ccc(C(=O)Nc2cccc(C(F)(F)F)c2)cc1NC(=O)c1csc(-c2ccncc2)n1,i,i,i,i,i,.,.,.
COC(=O)c1c(C)oc2c1cc(NS(=O)(=O)c1ccc(C(=O)O)cc1)c1ccccc12,5.6*,i,i,i,i,16%*,i,i
NC(=S)N/N=C/c1ccc(-n2nncc2-c2ccc(Cl)cc2)cc1,39*,i,i,i,i,23%*,64%*,i
COc1cc2nc(NC(=O)c3ccc(Cl)cc3)sc(=O)c2cc1OC,i,i,i,i,i,.,.,.
O=C(O)C1CCN(c2nc(-c3ccccc3)nc3c2oc2ccccc23)CC1,i,i,i,i,i,.,.,.
CCOc1ccc(C(=O)OCC(=O)N2CCCC2)cc1OCC,i,i,i,i,i,.,.,.
CNC(=O)COC(=O)CCC(=O)c1cccs1,i,i,i,i,i,.,.,.
CCOc1cc(S(=O)(=O)N(CC)CC)ccc1Cl,i,i,i,i,i,.,.,.
CCC(=O)NC1=C(C#N)C2(CCCC2)Cc2ccccc21,i,i,i,i,i,.,.,.
Cc1oc(-c2ccccc2Cl)nc1CS(=O)CC(=O)NCCc1ccccc1 (centres undefined),i,i,i,i,i,.,.,.
CC(=O)Nc1ccc(-c2csc(NC(=O)C3=COCCO3)n2)cc1,i,i,i,i,i,.,.,.
CC(C)=CCC12Oc3cc(O)ccc3C1(O)Oc1cc(O)c([C@H]3C=C(C)CC(c4ccc(O)cc4O)[C@H]3C(=O)c3ccc(O)cc3O)c(O)c1C2=O (some centres undefined),15*,i,i,i,i,24%*,i,i
COc1cc(-c2cc(=O)c3c(O)c(OC)c(OC)c(OC)c3o2)cc(OC)c1OC,i,i,i,i,i,.,.,.
COc1ccc(C(=O)/C(=C/O)N=Nc2ccc(F)cc2)cc1,6.8*,i,i,i,i,56%*,128%*,i
CCOc1ccc(-c2nnc(SCC(=O)Nc3ccc4c(c3)c3ccccc3n4CC)n2N)cc1,i,i,i,i,i,i,i,i
SMILES,RGS4 block,MrgX1 antag,MrgX1 allo act,MrgX1 ag,RGS4 act,RGS4 inh valid,RGS4 uninduced,M3R basal Ca ctr
COc1ccc(-c2oc(NC(=O)CCl)c(C#N)c2-c2ccc(OC)cc2)cc1,11*,i,i,i,i,58%*,i,i
CCC(C)(C(=O)NC1CCCCC1)N(Cc1cccs1)C(=O)CC1NC(=O)NC1=O (centres undefined),i,i,i,i,i,.,.,.
Cc1ccc(-c2c[n+]3c(n2-c2ccccc2)SCC3)cc1,i,i,i,i,i,.,.,.
Cc1nn(-c2c(Cl)cc(Cl)cc2Cl)c(=O)c2ccccc12,i,i,i,i,i,.,.,.
CC1(C)CC(=O)C(C2=NC3(CCCCC3)Cc3ccccc32)=C(O)C1,i,i,i,i,i,.,.,.
CCOc1cnc(-c2ccc(Cl)cc2)o1,i,i,i,i,i,.,.,.
CCCOc1ccc(C(=O)NNC(=S)NC(C)=O)cc1,i,i,i,i,i,.,.,.
CCc1sc(C(C2C(=O)CC(C)(C)CC2=O)C2C(=O)CC(C)(C)CC2=O)cc1[N+](=O)[O-],30*,i,i,52*,i,30%*,i,121%*
O=C(OCc1nnc(-c2ccccc2)o1)C1CC(=O)N(c2ccccc2)C1 (centres undefined),i,i,i,i,i,.,.,.

# Assay outcomes (PubChem BioAssay)
